This is a sample that favours compounds with a hit; in the whole collection about 6.4% have one here.
Tb MetRS inh – blocks T. brucei methionyl-tRNA synthetase activity; AID 624268; purified T. brucei MetRS, ATP depletion, Kinase-Glo luminescence; 360,000 tested, 0.4% active; inhibition, % at 11.9 µM;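 active means inhibition above a per-plate cutoff of the control wells' mean inhibition plus 3 SD, cut at about 5.5% in these data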
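assay system = parasite MetRS enzyme | timing = 15 min preincubation, 2 h reaction, all 25 °C | evaluation = percent inhibition relative to median high and low control wells | medium = HEPES buffer containing pyrophosphatase, BSA, spermine, DTT | compound = single dose, 11.9 µM final nominal, 0.9% final DMSO | detection = Kinase-Glo luminescence, ATP depletion format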
CHOP inh – CHOP inhibition in unfolded protein response | CHO-K1 CHOP-promoter luciferase, tunicamycin-induced, 15-18 h | inhibition, % at 10 µM | 220,000 tested, 3.8% active | AID 2732;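 active means compounds that reduced the stress-induced luciferase reporter signal by more than about 70% of percent inhibition, limit read from the data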
WT yeast gro inh – growth inhibition of WT yeast, mitochondrial fusion screen. mitochondrial fusion phenotypic screen, WT strain. inhibition, % at 10 µM. 190,000 tested, 2.1% active; in the data active means inhibition above about 58%; tested in S. cerevisiae
EBV gp42 block – EBV gp42 inhibition; Q1HVG2; Fluorescence polarization binding assay, mP read-out; inhibition, % (tested at 21.74 µM); 220,000 tested, 0.42% active; in the data active means inhibition above about 50%
Target sequence (Q1HVG2 whole entry, looked up): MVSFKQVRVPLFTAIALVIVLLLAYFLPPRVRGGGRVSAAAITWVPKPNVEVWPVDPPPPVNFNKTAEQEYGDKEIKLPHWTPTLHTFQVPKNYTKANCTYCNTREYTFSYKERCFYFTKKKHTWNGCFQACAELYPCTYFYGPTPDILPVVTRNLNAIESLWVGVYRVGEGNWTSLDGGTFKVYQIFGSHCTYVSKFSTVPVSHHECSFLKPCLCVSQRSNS
GRIN3A LBD mod – modulators (binders) of human NR3A ligand-binding domain. 340,000 tested, 2.5% active. Tm shift relative to glycine control, % at 25 µM. NR3A LBD differential scanning fluorimetry, Tm shift; 0% = protein alone, 100% = glycine-bound protein. AID 1259313;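 active means melting temperature shift of at least 10% of the positive control shift, at one fixed dose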
MPTP inh – blocks calcium-induced mitochondrial swelling; isolated mouse mitochondria, Ca2+ swelling absorbance, 30 min; inhibition, % at 10 µM; 360,000 tested, 1.4% active;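 active means inhibition of 50% or more, scaled per plate between neutral and stimulator controls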
Numbers stand for hits.

`CC(=O)Nc1ccc(S(=O)(=O)N(C)CC(=O)OCC(=O)NNC(=O)c2ccccc2F)cc1` gave Tb MetRS inh inactive, GRIN3A LBD mod 18 and MPTP inh inactive.
`O=C(O)c1cccc(NS(=O)(=O)c2cc(S(=O)(=O)c3ccc(Cl)cc3)ccc2Cl)c1` gave Tb MetRS inh inactive, GRIN3A LBD mod 16 and MPTP inh inactive.
O=C(COc1ccc(Cl)cc1Cl)N/N=C1\CCCc2ccccc21 was read as Tb MetRS inh inactive, CHOP inh inactive, WT yeast gro inh inactive, EBV gp42 block inactive, GRIN3A LBD mod inactive and MPTP inh inactive.
O=C(O)c1ccc(NS(=O)(=O)c2ccc(Cl)c(C(=O)Nc3ccccc3)c2)cc1 was read as Tb MetRS inh inactive, GRIN3A LBD mod inactive and MPTP inh inactive.
Cc1ccc(C(=O)c2cc3c(cc2N)OCCO3)cc1 was read as Tb MetRS inh inactive, CHOP inh 73, WT yeast gro inh inactive, EBV gp42 block inactive, GRIN3A LBD mod inactive and MPTP inh inactive.
Screening COC(=O)c1ccc(=O)c2nc3/c(=C/O)c(O)cc(=O)c3[nH]c12 returned Tb MetRS inh inactive, CHOP inh inactive, EBV gp42 block 98.2, GRIN3A LBD mod inactive and MPTP inh inactive.
Cc1cc(NC(=O)CSc2nc3c(sc4ccccc43)c(=O)n2CCc2ccccc2)n[nH]1 was read as Tb MetRS inh inactive, CHOP inh inactive, WT yeast gro inh inactive, EBV gp42 block inactive, GRIN3A LBD mod 27.2 and MPTP inh inactive.
For CS(=O)(=O)NNC(=O)CN1C(=O)C2C3C=CC(C3)C2C1=O (stereo not given) the results were Tb MetRS inh inactive, CHOP inh inactive, WT yeast gro inh inactive, EBV gp42 block inactive, GRIN3A LBD mod inactive and MPTP inh inactive.
For O=C(CNc1ccccc1)N/N=C/c1cc([N+](=O)[O-])ccc1N1CCCC1 the results were Tb MetRS inh inactive, CHOP inh 73, WT yeast gro inh inactive, EBV gp42 block inactive, GRIN3A LBD mod inactive and MPTP inh inactive.
`COc1ccc2c(CC(=O)OCC(=O)Nc3ccc(S(N)(=O)=O)cc3)coc2c1` gave Tb MetRS inh inactive, CHOP inh inactive, EBV gp42 block inactive, GRIN3A LBD mod inactive and MPTP inh inactive.
For COc1ccc(C=CC(=O)c2cc(O)ccc2O)cc1 the results were Tb MetRS inh inactive, GRIN3A LBD mod 32 and MPTP inh inactive.
`O=C(Nc1ncc2c(n1)CC(c1ccco1)CC2=O)c1ccccc1` (stereo not given) gave Tb MetRS inh inactive, CHOP inh inactive, WT yeast gro inh 70, EBV gp42 block inactive, GRIN3A LBD mod inactive and MPTP inh inactive.
Cc1ccc(NC(=O)c2cc(NC(=O)c3ccco3)ccc2N2CCOCC2)cc1Cl was read as Tb MetRS inh inactive, CHOP inh inactive, WT yeast gro inh inactive, EBV gp42 block inactive, GRIN3A LBD mod inactive and MPTP inh inactive.
Screening CCCN(c1ccc(C(C)C)cc1)S(=O)(=O)c1c(C)noc1C returned Tb MetRS inh inactive, CHOP inh 76, WT yeast gro inh inactive, EBV gp42 block inactive, GRIN3A LBD mod inactive and MPTP inh inactive.
CC(NC(=S)Nc1ccc(F)cc1)c1ccccc1 (stereo not given) was read as Tb MetRS inh inactive, GRIN3A LBD mod inactive and MPTP inh inactive.
O=C(COC(=O)/C=C/c1cccc(C(F)(F)F)c1)NCc1ccco1 was read as Tb MetRS inh inactive, GRIN3A LBD mod inactive and MPTP inh inactive.
For CC(=O)Nc1ccc(S(=O)(=O)N(C)CC(=O)OCC(=O)NC(C)C23CC4CC(CC(C4)C2)C3)cc1 (stereo not given) the results were Tb MetRS inh inactive, CHOP inh inactive, WT yeast gro inh inactive, EBV gp42 block inactive, GRIN3A LBD mod inactive and MPTP inh inactive.
`CCOC(=O)c1cc(C#N)c(Oc2ccccc2)nc1-c1ccccc1` gave Tb MetRS inh inactive, CHOP inh inactive, WT yeast gro inh inactive, EBV gp42 block inactive, GRIN3A LBD mod 13 and MPTP inh inactive.
`N/C(=N\OC(=O)C(c1ccccc1)c1ccccc1)c1cccnc1` gave Tb MetRS inh inactive, CHOP inh inactive, WT yeast gro inh 76, EBV gp42 block inactive, GRIN3A LBD mod inactive and MPTP inh inactive.
Screening COc1ccc(C2CC(c3ccc(Cl)cc3)Nc3nc(NC(=O)c4ccco4)nn32)cc1 (stereo not given) returned Tb MetRS inh inactive, CHOP inh inactive, WT yeast gro inh inactive, EBV gp42 block inactive, GRIN3A LBD mod inactive and MPTP inh inactive.
O=C1C2CC=CCC2C(=O)N1Nc1ccccc1 (stereo not given) was read as Tb MetRS inh inactive, CHOP inh inactive, WT yeast gro inh inactive, EBV gp42 block inactive, GRIN3A LBD mod inactive and MPTP inh inactive.
For COc1ccc2c(c1)c1ncn(CCN3CCNCC3)c(=O)c1n2C the results were Tb MetRS inh inactive, CHOP inh 73.5, WT yeast gro inh inactive, EBV gp42 block inactive, GRIN3A LBD mod inactive and MPTP inh inactive.
For Cc1cc(CN2CCOCC2)c(O)c(C2(C)CCCCC2)c1 the results were Tb MetRS inh inactive, CHOP inh inactive, WT yeast gro inh 85, EBV gp42 block inactive, GRIN3A LBD mod inactive and MPTP inh inactive.
`COCCn1c(SCC(=O)N2CCCC2)nc2c(c1=O)SCC2` gave Tb MetRS inh inactive and MPTP inh inactive.
CCC(C(=O)Nc1cccc(C(=O)O)c1)c1ccccc1 (stereo not given) was read as Tb MetRS inh inactive, CHOP inh inactive, WT yeast gro inh inactive, EBV gp42 block inactive, GRIN3A LBD mod inactive and MPTP inh inactive.
Cn1c(OCc2cccnc2)nc2c1c(=O)n(Cc1ccccc1)c(=O)n2C was read as Tb MetRS inh inactive, CHOP inh inactive, WT yeast gro inh inactive, EBV gp42 block inactive, GRIN3A LBD mod inactive and MPTP inh inactive.
For Cc1ccn2c(NC3CCCC3)c(-c3cccs3)nc2c1 the results were Tb MetRS inh inactive, CHOP inh inactive, WT yeast gro inh inactive, EBV gp42 block inactive, GRIN3A LBD mod inactive and MPTP inh inactive.
Screening CC(=Nc1cc(C(=O)c2ccccc2)ccc1N)C1=C(O)CC(C)(C)CC1=O returned Tb MetRS inh inactive, CHOP inh inactive, WT yeast gro inh inactive, EBV gp42 block inactive, GRIN3A LBD mod inactive and MPTP inh inactive.
Cc1[nH]nc2c1C(c1ccc(Cl)cc1)C(C#N)=C(N)O2 (stereo not given) was read as Tb MetRS inh inactive, CHOP inh inactive, WT yeast gro inh inactive, EBV gp42 block inactive, GRIN3A LBD mod inactive and MPTP inh inactive.
`COc1ccc(N(C(=O)c2ccco2)C(C(=O)NC2CCCCC2)c2cccs2)cc1OC` (stereo not given) gave Tb MetRS inh inactive, CHOP inh inactive, WT yeast gro inh inactive, EBV gp42 block inactive, GRIN3A LBD mod inactive and MPTP inh inactive.
For COCc1c(C(=O)N/N=C\c2cccs2)nnn1-c1nonc1N the results were Tb MetRS inh inactive, GRIN3A LBD mod inactive and MPTP inh inactive.
Screening COc1ccccc1S(=O)(=O)N1CCC(C(=O)O)(c2ccccc2)CC1 returned Tb MetRS inh inactive, GRIN3A LBD mod inactive and MPTP inh inactive.
`CC(=O)c1nn(-c2cccc(Br)c2)cc1C(=O)c1ccc(Br)cc1` gave Tb MetRS inh inactive, CHOP inh 78, WT yeast gro inh inactive, EBV gp42 block inactive, GRIN3A LBD mod inactive and MPTP inh inactive.

Screening data from PubChem BioAssay.
